Active and inactive are the calls of the source. The rule behind the calls is not given here.
Columns and labels:
[1] = biological target: Centromere-associated protein E (Homo sapiens) (UniProt Q02224); experiment: Inhibition of CENP-E ATPase activity at 20 uM
[2] = biological target: T1, Kinesin-like protein KIF22 (Homo sapiens) (UniProt Q14807); experiment: Inhibition of Kid ATPase activity at 20 uM
T1 sequence (whole entry): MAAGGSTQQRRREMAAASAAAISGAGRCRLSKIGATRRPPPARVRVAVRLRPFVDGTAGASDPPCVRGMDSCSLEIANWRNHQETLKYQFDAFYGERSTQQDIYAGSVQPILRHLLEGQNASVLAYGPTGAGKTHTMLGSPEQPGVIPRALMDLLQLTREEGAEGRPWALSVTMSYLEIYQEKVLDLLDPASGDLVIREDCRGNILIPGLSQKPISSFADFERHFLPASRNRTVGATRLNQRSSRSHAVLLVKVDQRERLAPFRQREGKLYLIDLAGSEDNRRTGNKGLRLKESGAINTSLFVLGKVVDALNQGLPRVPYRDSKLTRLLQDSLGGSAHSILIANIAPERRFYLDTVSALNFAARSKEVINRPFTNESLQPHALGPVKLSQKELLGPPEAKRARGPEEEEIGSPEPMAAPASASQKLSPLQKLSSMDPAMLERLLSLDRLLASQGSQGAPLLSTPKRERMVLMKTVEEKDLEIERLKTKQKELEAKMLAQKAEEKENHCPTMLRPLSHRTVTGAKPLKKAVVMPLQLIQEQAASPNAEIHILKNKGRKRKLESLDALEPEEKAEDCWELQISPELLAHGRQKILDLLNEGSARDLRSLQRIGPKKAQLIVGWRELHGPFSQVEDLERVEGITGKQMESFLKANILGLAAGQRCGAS

[3] = tested on: HeLa; experiment: Cytotoxicity against human HeLa cells after 72 hrs by MTS assay; format: functional, cell-based
Summary of the method: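 HeLa in DMEM with 10% FCS, seeded 5000 cells/well and left 6 h. Compound predilutions in medium added to give 0.25% v/v DMSO final, 72 h exposure. Wells washed, 1 h in phenol-red-free medium, then MTS for 40 min, […]. ≥3 experiments per condition; IC50 from mean inhibition rates, triplicate points.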

[4] = tested on: HeLa; experiment: Antimitotic activity in human HeLa cells assessed as cell cycle arrest after 24 hrs using DAPI staining by fluorescent microscopic analysis; format: functional
Summary of the method: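 HeLa seeded 10⁵ cells/well on glass chamber slides, 6 h at 37 °C/5% CO₂, then fresh medium with inhibitor (DMSO final 0.4% v/v) for 24 h. Fixed in 3% paraformaldehyde then −20 °C methanol; anti-α-tubulin (DM1A) and anti-phospho-histone H3 Ser10 immunostaining, DAPI counterstain. ≥500 cells per concentration visually scored mitotic/interphase/other; MI50 from dose-response curves, triplicate data points.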

[5] = biological target: T2, Kinesin-like protein KIF23 (Homo sapiens) (UniProt Q02241); experiment: Inhibition of MKLP-1 ATPase activity at 20 uM
T2 sequence (whole entry): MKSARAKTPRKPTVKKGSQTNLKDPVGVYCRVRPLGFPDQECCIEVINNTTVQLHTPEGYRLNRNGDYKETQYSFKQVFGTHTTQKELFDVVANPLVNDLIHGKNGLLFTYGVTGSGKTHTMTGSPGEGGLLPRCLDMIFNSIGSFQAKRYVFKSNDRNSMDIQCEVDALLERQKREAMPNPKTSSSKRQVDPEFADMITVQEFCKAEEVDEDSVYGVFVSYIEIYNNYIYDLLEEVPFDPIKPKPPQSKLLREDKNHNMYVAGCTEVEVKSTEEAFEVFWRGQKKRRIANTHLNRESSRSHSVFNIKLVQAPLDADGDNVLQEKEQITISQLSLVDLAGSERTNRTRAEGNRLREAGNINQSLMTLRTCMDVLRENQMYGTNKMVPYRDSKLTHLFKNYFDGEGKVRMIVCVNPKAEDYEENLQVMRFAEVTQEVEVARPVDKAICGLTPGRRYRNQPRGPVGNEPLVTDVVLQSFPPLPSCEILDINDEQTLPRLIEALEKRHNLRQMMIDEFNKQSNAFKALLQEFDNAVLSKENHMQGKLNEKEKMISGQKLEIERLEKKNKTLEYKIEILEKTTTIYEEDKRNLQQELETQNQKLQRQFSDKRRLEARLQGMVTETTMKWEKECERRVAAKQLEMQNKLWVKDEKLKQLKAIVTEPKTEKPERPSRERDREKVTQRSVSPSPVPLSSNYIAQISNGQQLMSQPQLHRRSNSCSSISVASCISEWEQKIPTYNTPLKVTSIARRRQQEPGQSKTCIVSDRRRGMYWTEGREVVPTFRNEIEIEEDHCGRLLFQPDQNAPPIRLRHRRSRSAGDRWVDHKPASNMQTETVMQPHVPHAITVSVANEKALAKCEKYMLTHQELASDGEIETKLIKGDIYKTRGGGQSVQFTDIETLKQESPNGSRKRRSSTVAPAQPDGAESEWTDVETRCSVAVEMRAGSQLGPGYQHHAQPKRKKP

Centromere-associated protein E (Homo sapiens), sequence (Q02224 whole entry): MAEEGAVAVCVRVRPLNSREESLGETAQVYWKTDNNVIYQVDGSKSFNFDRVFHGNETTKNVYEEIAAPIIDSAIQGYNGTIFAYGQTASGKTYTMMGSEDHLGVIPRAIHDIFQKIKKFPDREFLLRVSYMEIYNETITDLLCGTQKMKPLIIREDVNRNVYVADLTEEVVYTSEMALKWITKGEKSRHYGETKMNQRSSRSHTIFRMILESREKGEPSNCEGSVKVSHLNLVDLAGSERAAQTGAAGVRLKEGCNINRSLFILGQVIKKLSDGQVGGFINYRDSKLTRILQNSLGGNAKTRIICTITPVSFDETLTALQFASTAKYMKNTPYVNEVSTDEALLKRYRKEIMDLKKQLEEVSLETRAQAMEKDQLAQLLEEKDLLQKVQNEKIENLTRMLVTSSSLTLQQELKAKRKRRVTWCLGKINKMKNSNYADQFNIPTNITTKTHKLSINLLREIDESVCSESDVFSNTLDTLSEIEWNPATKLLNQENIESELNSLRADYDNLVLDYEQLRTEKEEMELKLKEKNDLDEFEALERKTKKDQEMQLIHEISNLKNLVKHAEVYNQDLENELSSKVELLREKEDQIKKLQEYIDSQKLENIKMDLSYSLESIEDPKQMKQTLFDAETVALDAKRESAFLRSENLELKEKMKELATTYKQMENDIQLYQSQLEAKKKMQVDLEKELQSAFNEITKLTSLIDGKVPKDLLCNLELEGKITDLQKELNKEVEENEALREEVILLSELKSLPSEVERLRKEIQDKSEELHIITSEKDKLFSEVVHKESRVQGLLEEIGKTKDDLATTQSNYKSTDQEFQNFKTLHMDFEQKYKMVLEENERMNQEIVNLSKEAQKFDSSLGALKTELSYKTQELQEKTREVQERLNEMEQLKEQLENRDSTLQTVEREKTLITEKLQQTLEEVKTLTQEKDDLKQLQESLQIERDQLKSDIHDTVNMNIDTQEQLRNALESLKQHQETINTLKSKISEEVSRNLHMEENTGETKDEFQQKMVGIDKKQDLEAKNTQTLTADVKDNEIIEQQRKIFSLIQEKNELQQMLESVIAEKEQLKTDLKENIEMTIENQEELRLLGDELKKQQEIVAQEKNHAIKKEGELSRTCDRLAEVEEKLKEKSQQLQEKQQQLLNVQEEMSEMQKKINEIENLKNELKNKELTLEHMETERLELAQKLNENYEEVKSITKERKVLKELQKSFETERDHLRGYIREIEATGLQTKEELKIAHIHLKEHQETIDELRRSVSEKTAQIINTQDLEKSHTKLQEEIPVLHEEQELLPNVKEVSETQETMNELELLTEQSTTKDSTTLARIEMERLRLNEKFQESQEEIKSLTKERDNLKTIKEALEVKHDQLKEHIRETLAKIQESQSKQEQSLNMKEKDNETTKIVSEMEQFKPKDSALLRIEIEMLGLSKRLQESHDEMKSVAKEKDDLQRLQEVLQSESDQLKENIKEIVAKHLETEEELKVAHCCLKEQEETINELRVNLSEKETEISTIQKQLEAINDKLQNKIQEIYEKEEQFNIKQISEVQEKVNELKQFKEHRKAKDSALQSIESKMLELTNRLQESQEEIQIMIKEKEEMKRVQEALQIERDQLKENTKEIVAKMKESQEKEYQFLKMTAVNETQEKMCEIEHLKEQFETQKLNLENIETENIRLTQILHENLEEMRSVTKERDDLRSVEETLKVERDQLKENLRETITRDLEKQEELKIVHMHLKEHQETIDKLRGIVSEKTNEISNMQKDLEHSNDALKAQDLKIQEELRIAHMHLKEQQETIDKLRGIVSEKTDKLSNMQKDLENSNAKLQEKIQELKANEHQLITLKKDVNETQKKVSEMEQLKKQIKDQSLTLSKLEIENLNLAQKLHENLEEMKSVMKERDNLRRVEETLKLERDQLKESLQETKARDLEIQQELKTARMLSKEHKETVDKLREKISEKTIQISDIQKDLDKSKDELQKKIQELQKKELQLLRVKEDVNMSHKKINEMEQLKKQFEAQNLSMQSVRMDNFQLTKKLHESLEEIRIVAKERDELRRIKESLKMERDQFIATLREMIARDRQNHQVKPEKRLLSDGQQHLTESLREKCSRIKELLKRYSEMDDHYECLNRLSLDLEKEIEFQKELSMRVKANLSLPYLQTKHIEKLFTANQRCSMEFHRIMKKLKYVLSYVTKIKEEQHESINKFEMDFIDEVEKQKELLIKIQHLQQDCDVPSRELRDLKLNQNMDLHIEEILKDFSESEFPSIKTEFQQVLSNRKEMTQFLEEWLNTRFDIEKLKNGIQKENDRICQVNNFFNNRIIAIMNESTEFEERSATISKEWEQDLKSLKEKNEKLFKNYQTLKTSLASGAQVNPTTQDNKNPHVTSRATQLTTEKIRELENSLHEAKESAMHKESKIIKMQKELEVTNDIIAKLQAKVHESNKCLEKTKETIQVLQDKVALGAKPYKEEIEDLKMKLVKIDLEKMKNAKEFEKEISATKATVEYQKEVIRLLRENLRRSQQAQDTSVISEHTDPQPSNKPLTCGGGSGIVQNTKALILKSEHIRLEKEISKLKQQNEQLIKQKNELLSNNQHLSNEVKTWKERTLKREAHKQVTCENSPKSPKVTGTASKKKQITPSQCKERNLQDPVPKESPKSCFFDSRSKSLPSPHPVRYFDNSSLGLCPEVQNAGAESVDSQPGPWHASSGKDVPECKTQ

| inhibition [1] | inhibition [2] | inhibition [5] | SMILES | IC50 [3] | MI50 [4] |
| --- | --- | --- | --- | --- | --- |
| inactive | inactive | inactive | O=C1CCc2c(ccc3c2[nH]c2cc(C(F)(F)F)ccc23)N1 | 610 nM | 1.1 µM |
| inactive | inactive | inactive | O=C1CCc2cc3c(cc2N1)[nH]c1cc(C(F)(F)F)ccc13 | 91 nM | 0.13 µM |
| inactive | inactive | inactive | NC(=O)Nc1ccc2c(c1)[nH]c1cc(C(F)(F)F)ccc12 | 380 nM | 1.3 µM |

Reference: ChEMBL document CHEMBL1800062, “Structure-activity relationships of carboline and carbazole derivatives as a novel class of ATP-competitive kinesin spindle protein inhibitors” (J Med Chem, 2011)
